Compounds with a hit are over-represented: about 3% of the library has one in this group of screens.
Xi reactivation – activators of inactive X chromosome reactivation, primary screen, imaging, XiGFP fibroblasts, GFP high-content imaging, set 2 | XiGFP mouse fibroblasts, % GFP-positive cells imaging, 3 d; cells co-treated with 5-aza-dC sensitizer; scaled so ellipticine positive control = 100% | activation, % at 7.58 µM | 360,000 tested, 0.055% active;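 active means mean normalized replicate activation at least 10% and every replicate at or above 10%; inconclusive means only one of the two criteria met; inactive means mean below 10% and not all replicates reach 10%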;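 further: 0% = median of on-plate neutral control wells and 100% = ellipticine 6 µM median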
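System: 68-5-11 XiGFP fibroblast line; Timing: 3 days compound exposure; Compound dosing: one concentration, pinned; Benchmarks: positive control ellipticine, 6 µM final; Buffer or medium: DMEM containing 5-aza-dC.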
esBAF inh – Bmi1 luciferase reporter increase in mESCs, primary screen, esBAF inhibitor project, mouse ES cells, Bmi1 luciferase knock-in, single point; 24 h; 100% = twice the neutral-well signal; reporter increase, % at 12.5 µM; 350,000 tested, 2% active; AID 602393, 2012; in the data active means activation above about 40%; inconclusive means no clear call, values can overlap the other calls;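 further: 0% = median of the plate's neutral control wells and 100% = double that signal; a rise in the Bmi1 reporter signal indicates esBAF inhibition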
Wnt act – Wnt/beta-catenin pathway activators, primary screen, cell-based, plate reader, single point; activation, % at 9.35 µM; Wnt/beta-catenin reporter cell assay, activator; AID 743398, 2014; 300,000 tested, 1.2% active; in the data active means activation above about 30%, passing the limit was not always enough; inconclusive means no clear call, values can overlap the other calls;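 further: 0% = neutral control wells and 100% = positive control wells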
NSD2 HMT inh – NSD2 histone methyltransferase inhibitors, primary screen, biochemical, AlphaScreen, single concentration, set 2 | Histone-lysine N-methyltransferase NSD2 (Homo sapiens), O96028 | NSD2 peptide methylation, 120 min | inhibition, % at 12.5 µM | 310,000 tested, 0.54% active; in the data active means inhibition above about 50%
Casp6 inh – human caspase-6 inhibitors, primary screen, biochemical, VEID-R110 fluorescence, single point, set 2. P55212. purified caspase-6, Z-VEID-R110 cleavage fluorescence. inhibition, % at 12.5 µM. 350,000 tested, 0.53% active;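 active means mean inhibition across replicates at least about 35%, with every replicate also reaching that limit, limit read from the data; inconclusive means only one of the two criteria met; inactive means neither criterion met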;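 further: 0% = median of neutral control wells and 100% = no fluorescence left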
MITF act – activators of MITF-driven TRPM1 promoter reporter, primary screen, cell-based, SK-MEL-5, luciferase, single point; SK-MEL-5 TRPM1-promoter luciferase, 24 h; % of positive control, neutral wells = 0; AID 588334, 2011; 300,000 tested, 0.75% active; activation, % at 12.5 µM;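 active means mean activation of at least 80% with every replicate also reaching 80%; inconclusive means mean reaches 80% but some replicate falls short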;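 further: 0% = neutral control wells and 100% = parthenolide positive control wells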
Numbers without * were called inactive; ? = inconclusive; . = no result given; ! = a repeat was not active.

SMILES	Xi reactivation	esBAF inh	Wnt act	NSD2 HMT inh	Casp6 inh	MITF act
CC(C)(C)S(=O)N1Cc2cc(C(=O)N3CCc4ccccc4C3)nc(-c3cccc(-c4cccnc4)c3)c2[C@@H]1CCO (some centres not stated)	0	-4	-2	.	42*	.
CCCC(=O)Nc1ccc2oc(-c3cccnc3)nc2c1	.	.	37*	10	.	51
COc1ccc(OC)c(N=CC2=C(O)CC(C)(C)CC2=O)c1	.	2	.	-1	.	1
CC1CC(C)CN(C(=O)c2cc3ccccc3o2)C1 (configuration not stated)	0	58*	5	4	1	44
C[C@H]1CN([C@@H](C)CO)S(=O)(=O)c2ccc(-c3cncnc3)cc2O[C@H]1CN(C)C(=O)CC1CC1	-1	0	.	.	0	.
Cn1cc(/C=N/NC(=O)c2ccccc2O)c2ccccc21	0	?	4	1	4	.
Cc1onc(-c2ccccc2)c1C(=O)NC1CCCCC1C (configuration not stated)	0	-26	-1	3	-2	.
O=S(=O)(Nc1cccc(-c2ccc(N3CCCCCC3)nn2)c1)c1ccc(F)cc1	0	56*	17	-2	-6	63
C[C@@H]1CCCCO[C@H](CN(C)C(=O)c2ccccc2)[C@@H](C)CN([C@H](C)CO)C(=O)c2cc(NC(=O)CCCN(C)C)ccc2O1	0	-3	.	.	-1	.
COc1ccc2cc3cc(C(=O)NCC4CCCO4)oc3nc2c1 (configuration not stated)	.	55*	-2	-1	.	44
O=C(Nc1ccc(C(=O)N2CCCCC2)cc1)Nc1cccc(Cl)c1	0	86*	17	-1	0	106*
CC(C)CC#Cc1ccc([C@H]2[C@H]3CN(C(=O)NC(C)C)CC(=O)N3[C@H]2CO)cc1	0	.	.	.	.	.
COc1ccc(OC)c(Nc2ncnc3c2cnn3-c2ccccc2)c1	.	28	.	-2	.	24
Cc1c(S(=O)(=O)N2CCCC2)c(=O)n(C)c(=O)n1C	0	-2	-1	2	10	-2
C[C@@H]1CN([C@H](C)CO)S(=O)(=O)c2ccc(C#CC3CCCC3)cc2O[C@@H]1CN(C)Cc1cncnc1	0	-2	.	.	.	.
Cc1nc(C#N)c(N/N=C/c2cccc(Cl)c2)o1	0	93*	28	.	-1	72
Cc1cc(OCc2cc(C(=O)NC(C)c3c(C)nn(C)c3C)no2)cc(C)c1Cl (configuration not stated)	0	83*	1	1	3	46
CCOc1ccc(-n2c(COc3ccccc3)nnc2SCc2nc3ccccc3[nH]2)cc1	.	.	.	-3	.	.
CCCc1ccc(-c2csc(NC(=O)C3=COCCO3)n2)cc1	0	65*	20	-2	2	68
c1csc(-c2ccc3ccccc3n2)c1	.	43*	20	0	.	59
O=C(CSc1nnc(-c2cccc(Br)c2)o1)NCC1CCCO1 (configuration not stated)	0	-4	-1	2	1	.
Cc1ccc(S(=O)(=O)/N=C(/Nc2ccccc2C)c2ccccc2)cc1	0	2	0	0	1	-2
CCCCN(CC)C(=O)c1cc2cc3ccc(OC)cc3nc2o1	.	88*	58*	-1	.	73
Cc1ccc(NC(=O)c2scc3c2CCCC3)cc1	0	.	15	8	-1	115*
Cc1nn(Cc2ccccc2)c(Cl)c1C(=O)NCc1ccc(C)n1C	.	4	-7	3	.	1
SMILES	Xi reactivation	esBAF inh	Wnt act	NSD2 HMT inh	Casp6 inh	MITF act
C[C@@H]1CN([C@@H](C)CO)C(=O)c2cc(NS(=O)(=O)c3ccc(F)cc3)ccc2O[C@@H](C)CCCCO[C@@H]1CN(C)C(=O)Nc1cccc2ccccc12	0	-1	.	.	-1	.
Cc1ccc(N2C(=O)c3ccccc3C2=O)cc1C	.	35	-1	0	.	27
Cc1ccc2cc(NC(=O)c3ccccc3C)ccc2n1	0	?	0	-1	.	100*
COc1ccc(CNC(=O)Nc2ccccc2)cc1	0	29	29	-1	-2	60
O=C(Nc1ccc2oc(-c3ccccc3)nc2c1)c1ccccc1F	.	51*	.	0	.	58
O=C(COc1ccc(Cl)cc1Cl)Nc1ccccc1F	0	.	45*	-4	1	.
CCCNC(=O)[C@H]1[C@H](CO)[C@H]2Cn3c(ccc(-c4ccccc4)c3=O)[C@@H]1N2C(=O)CC	0	.	.	.	-1	.
Cc1cc(C)cc(NC(=O)Nc2ccc(Cl)cn2)c1	0	-3	-1	-1	0	0
CCc1ccc(NC(=O)Nc2ccc3c(c2)CCC3)cc1	0	53*	10	0	1	51
COc1ccc(NC(=O)Nc2ccc3nccnc3c2)cc1	.	55*	.	2	.	96*
CC(O)(c1cccc(F)c1)c1nc(-c2ccc(Cl)cc2)cs1 (configuration not stated)	0	-2	-2	-14	5	.
CC(C)(C)NC(=O)NC(=O)COc1ccccc1C#N	.	40	40*	3	.	121*
O=c1c2ccccc2nnn1CSc1nnc2ccccn12	.	47*	53*	0	.	.
NC(=O)c1cc2ccccc2oc1=NCc1ccccc1	.	6	.	2	.	7
COc1cccc(Nc2ncnc3c2cnn3-c2cccc(C)c2)c1	.	56*	.	15	.	.
N#C/C(=C\c1ccc(OCc2ccc(F)cc2)cc1)C(=O)Nc1cccc(C(=O)O)c1	0	33	51*	1	0	66
CCOc1ccc2oc(C(=O)NC(C)(C)CC)c(C)c2c1	0	39	0	-4	9	60
COc1ccc(-n2c(NNC(C)=O)nc3sc4c(c3c2=O)CCCC4)cc1	0	10	0	-2	69*	.
COCC(=O)N(C)C[C@H]1Oc2cc(C#CC(C)C)ccc2S(=O)(=O)N([C@@H](C)CO)C[C@H]1C	2	-2	.	.	.	.
C[C@@H]1CCCCO[C@@H](CN(C)Cc2ccccc2)[C@H](C)CN([C@H](C)CO)C(=O)c2cc(NS(=O)(=O)c3cn(C)cn3)ccc2O1	0	-4	.	.	3	.
CC(C)=CCc1c(O)ccc2c1OC(c1ccc(O)c(O)c1)CC2=O (configuration not stated)	.	4	1	.	16	-69
C[C@H](O)C#Cc1ccc2c(c1)O[C@H](CN(C)C(=O)C1CCCCC1)[C@H](C)CN([C@H](C)CO)S2(=O)=O	0	-11	.	.	0	.
CCOC(=O)c1cc2ccc3ccccc3c2s1	.	75*	.	-7	.	53

Screening data: PubChem BioAssay, Broad Institute
